What was measured:
[1] = test system: Tyrosine-protein kinase ABL1 (Homo sapiens), P00519 [F317I]; assay: Inhibition of ABL1 F317I mutant at 1 uM
[2] = molecular target: Insulin-like growth factor 1 receptor (Homo sapiens) (UniProt P08069); assay: Inhibition of IGF1R at 1 uM
Summary of the method: (§1)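 Single-concentration screen on the Ambit KINOMEscan platform, run against a panel of 250–400 kinases. Per-kinase inhibition was also summarized as S(90), the fraction of kinases inhibited by more than 90%.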

[3] = molecular target: Cyclin-dependent kinase 18 (Homo sapiens) (UniProt Q07002); assay: Inhibition of PCTK3 at 1 uM
[4] = molecular target: Serine/threonine-protein kinase 32B (Homo sapiens) (UniProt Q9NY57); assay: Inhibition of YANK2 at 1 uM
[5] = molecular target: T1, Inhibitor of nuclear factor kappa-B kinase subunit alpha (Homo sapiens) (UniProt O15111); assay: Inhibition of IKK-alpha at 1 uM
T1 sequence (whole entry): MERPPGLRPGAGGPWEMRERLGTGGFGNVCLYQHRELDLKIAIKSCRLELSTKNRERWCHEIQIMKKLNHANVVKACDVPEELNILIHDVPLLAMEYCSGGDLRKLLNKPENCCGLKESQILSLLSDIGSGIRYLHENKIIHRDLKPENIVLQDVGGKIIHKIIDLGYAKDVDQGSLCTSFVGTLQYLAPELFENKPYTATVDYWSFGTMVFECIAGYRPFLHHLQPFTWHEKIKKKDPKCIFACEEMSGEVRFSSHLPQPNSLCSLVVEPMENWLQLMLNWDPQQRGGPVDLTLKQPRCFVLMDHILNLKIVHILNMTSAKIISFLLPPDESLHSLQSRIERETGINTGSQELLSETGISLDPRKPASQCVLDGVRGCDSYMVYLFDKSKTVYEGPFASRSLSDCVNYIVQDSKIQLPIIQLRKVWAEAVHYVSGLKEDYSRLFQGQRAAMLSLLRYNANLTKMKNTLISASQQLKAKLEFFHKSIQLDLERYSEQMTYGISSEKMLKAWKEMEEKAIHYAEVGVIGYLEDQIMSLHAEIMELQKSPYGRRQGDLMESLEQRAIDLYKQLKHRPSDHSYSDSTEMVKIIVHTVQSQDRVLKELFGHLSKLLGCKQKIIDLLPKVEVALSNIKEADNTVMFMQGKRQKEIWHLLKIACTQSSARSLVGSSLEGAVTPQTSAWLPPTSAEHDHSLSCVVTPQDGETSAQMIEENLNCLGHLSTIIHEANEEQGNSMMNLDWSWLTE

[6] = test system: T2, Receptor-type tyrosine-protein kinase FLT3 (Homo sapiens), P36888 [N841I]; assay: Inhibition of FLT3 N841I mutant at 1 uM; summary of the method: as §1
T2 sequence (whole entry): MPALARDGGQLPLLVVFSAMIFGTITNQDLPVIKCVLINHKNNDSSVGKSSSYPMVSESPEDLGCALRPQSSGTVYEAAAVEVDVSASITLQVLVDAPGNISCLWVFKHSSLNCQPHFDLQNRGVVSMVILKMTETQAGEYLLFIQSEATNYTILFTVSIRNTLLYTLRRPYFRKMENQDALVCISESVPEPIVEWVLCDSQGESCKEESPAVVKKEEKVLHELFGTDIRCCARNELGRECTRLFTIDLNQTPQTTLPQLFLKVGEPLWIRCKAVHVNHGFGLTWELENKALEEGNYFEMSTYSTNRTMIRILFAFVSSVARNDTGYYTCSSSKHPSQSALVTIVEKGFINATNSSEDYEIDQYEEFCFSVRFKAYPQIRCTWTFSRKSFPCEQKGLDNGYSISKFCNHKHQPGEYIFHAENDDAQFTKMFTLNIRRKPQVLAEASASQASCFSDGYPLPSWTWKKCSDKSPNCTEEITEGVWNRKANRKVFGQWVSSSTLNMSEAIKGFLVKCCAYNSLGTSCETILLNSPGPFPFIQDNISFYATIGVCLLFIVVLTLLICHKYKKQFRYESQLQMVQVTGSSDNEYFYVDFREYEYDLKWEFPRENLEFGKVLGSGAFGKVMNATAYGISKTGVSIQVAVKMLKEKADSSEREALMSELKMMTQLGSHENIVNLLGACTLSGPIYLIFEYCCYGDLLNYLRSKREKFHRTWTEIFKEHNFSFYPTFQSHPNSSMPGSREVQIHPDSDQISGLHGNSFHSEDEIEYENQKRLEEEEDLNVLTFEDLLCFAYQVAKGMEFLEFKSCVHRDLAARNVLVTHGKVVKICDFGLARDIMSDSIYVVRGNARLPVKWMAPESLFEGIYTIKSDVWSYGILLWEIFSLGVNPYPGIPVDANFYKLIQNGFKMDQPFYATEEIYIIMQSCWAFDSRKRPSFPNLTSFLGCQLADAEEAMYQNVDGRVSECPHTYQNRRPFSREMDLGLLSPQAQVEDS

[7] = molecular target: Non-receptor tyrosine-protein kinase TYK2 (Homo sapiens) (UniProt P29597); assay: Inhibition of TYK2 JH2 pseudokinase domain at 1 uM
[8] = molecular target: T3, Tyrosine-protein kinase ITK/TSK (Homo sapiens) (UniProt Q08881); assay: Inhibition of ITK at 1 uM; summary of the method: as §1
T3 sequence (whole entry): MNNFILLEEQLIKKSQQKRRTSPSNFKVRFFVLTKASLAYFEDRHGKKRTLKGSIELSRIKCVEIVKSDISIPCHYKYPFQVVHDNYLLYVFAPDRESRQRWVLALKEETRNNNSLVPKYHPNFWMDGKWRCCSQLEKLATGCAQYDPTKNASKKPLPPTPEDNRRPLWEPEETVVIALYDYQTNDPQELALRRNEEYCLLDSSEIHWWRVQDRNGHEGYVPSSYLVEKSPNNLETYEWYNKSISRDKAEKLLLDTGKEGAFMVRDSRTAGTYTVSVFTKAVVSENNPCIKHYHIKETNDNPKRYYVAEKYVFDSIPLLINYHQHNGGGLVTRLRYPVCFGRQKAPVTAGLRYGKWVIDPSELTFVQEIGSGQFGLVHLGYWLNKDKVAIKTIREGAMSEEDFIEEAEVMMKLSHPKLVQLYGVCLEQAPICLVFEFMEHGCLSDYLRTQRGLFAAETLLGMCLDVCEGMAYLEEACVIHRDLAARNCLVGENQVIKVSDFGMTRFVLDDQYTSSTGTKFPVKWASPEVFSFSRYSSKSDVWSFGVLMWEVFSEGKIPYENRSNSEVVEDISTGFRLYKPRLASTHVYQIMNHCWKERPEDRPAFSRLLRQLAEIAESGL

[9] = molecular target: Mitogen-activated protein kinase 9 (Homo sapiens) (UniProt P45984); assay: Inhibition of JNK2 at 1 uM; summary of the method: as §1
Chain of Mitogen-activated protein kinase 9 (Homo sapiens) (P45984 whole entry, looked up): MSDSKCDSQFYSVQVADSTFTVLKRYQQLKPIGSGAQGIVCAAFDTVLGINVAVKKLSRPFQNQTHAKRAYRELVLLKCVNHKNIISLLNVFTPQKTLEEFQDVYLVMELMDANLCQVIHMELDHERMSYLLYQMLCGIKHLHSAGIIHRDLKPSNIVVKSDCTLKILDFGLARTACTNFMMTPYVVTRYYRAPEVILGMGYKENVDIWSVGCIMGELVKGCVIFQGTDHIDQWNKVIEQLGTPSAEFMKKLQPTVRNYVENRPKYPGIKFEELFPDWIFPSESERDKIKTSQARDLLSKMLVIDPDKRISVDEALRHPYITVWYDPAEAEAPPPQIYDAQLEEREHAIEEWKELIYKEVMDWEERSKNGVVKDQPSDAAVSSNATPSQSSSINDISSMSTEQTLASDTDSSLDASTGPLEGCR

Chain of Insulin-like growth factor 1 receptor (Homo sapiens) (P08069 31-736 limits assumed): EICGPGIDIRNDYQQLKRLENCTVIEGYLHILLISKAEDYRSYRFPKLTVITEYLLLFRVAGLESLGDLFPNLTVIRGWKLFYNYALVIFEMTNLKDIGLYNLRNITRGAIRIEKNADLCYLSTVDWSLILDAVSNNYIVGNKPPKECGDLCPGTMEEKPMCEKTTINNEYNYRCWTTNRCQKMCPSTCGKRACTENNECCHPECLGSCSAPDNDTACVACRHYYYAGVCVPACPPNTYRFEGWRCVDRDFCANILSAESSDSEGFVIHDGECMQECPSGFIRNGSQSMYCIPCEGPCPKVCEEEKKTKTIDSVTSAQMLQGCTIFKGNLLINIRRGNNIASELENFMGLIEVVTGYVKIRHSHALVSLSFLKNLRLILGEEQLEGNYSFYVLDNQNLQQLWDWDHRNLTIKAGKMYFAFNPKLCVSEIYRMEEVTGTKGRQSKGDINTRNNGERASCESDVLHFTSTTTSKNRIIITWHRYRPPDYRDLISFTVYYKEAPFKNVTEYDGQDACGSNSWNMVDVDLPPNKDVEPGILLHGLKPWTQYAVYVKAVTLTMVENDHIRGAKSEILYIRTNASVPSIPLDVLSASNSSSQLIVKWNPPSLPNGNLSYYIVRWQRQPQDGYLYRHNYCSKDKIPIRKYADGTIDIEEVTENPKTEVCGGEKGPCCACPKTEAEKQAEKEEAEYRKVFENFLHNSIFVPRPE
Chain of Insulin-like growth factor 1 receptor (Homo sapiens) (P08069 741-1367 limits assumed): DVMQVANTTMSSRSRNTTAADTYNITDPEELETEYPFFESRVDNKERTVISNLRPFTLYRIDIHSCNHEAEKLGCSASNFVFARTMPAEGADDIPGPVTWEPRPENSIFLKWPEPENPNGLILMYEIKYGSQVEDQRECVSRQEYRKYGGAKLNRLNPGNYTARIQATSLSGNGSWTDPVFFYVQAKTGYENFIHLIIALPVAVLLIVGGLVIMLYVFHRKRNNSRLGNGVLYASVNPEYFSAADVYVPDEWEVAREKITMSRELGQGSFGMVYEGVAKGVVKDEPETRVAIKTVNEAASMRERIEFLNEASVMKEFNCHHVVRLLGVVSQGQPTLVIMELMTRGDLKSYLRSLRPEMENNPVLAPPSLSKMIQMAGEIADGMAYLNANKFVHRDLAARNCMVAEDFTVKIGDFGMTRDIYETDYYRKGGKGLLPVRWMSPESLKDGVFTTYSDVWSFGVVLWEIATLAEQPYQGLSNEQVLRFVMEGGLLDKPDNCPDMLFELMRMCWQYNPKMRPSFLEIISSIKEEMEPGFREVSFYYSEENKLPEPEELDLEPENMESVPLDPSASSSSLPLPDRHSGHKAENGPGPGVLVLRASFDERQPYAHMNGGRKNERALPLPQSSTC
Chain of Cyclin-dependent kinase 18 (Homo sapiens) (Q07002 whole entry): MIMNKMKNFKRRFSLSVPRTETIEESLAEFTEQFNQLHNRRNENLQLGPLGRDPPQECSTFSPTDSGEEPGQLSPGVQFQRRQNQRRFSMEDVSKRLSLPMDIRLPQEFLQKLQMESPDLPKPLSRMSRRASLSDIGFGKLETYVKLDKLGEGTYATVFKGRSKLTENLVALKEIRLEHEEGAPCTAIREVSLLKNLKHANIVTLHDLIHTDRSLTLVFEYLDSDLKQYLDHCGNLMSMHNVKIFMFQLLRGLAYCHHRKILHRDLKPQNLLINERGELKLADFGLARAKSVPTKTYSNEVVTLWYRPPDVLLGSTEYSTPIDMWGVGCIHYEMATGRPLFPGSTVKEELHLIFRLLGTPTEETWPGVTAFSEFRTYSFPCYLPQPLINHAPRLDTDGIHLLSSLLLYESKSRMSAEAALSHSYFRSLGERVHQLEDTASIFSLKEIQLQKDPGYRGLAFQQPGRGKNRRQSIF
Chain of Serine/threonine-protein kinase 32B (Homo sapiens) (Q9NY57 whole entry): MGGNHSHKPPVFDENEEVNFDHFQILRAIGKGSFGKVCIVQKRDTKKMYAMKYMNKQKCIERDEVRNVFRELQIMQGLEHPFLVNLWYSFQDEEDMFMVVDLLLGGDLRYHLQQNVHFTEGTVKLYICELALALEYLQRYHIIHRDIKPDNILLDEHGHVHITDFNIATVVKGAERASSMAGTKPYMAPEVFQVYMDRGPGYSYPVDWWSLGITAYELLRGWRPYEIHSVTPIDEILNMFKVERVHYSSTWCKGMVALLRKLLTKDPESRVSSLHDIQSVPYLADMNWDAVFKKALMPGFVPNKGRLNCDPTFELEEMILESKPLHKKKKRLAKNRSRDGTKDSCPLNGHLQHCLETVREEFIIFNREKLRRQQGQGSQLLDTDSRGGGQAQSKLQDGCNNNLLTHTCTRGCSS
Chain of Non-receptor tyrosine-protein kinase TYK2 (Homo sapiens) (P29597 whole entry, the tested form may be a part): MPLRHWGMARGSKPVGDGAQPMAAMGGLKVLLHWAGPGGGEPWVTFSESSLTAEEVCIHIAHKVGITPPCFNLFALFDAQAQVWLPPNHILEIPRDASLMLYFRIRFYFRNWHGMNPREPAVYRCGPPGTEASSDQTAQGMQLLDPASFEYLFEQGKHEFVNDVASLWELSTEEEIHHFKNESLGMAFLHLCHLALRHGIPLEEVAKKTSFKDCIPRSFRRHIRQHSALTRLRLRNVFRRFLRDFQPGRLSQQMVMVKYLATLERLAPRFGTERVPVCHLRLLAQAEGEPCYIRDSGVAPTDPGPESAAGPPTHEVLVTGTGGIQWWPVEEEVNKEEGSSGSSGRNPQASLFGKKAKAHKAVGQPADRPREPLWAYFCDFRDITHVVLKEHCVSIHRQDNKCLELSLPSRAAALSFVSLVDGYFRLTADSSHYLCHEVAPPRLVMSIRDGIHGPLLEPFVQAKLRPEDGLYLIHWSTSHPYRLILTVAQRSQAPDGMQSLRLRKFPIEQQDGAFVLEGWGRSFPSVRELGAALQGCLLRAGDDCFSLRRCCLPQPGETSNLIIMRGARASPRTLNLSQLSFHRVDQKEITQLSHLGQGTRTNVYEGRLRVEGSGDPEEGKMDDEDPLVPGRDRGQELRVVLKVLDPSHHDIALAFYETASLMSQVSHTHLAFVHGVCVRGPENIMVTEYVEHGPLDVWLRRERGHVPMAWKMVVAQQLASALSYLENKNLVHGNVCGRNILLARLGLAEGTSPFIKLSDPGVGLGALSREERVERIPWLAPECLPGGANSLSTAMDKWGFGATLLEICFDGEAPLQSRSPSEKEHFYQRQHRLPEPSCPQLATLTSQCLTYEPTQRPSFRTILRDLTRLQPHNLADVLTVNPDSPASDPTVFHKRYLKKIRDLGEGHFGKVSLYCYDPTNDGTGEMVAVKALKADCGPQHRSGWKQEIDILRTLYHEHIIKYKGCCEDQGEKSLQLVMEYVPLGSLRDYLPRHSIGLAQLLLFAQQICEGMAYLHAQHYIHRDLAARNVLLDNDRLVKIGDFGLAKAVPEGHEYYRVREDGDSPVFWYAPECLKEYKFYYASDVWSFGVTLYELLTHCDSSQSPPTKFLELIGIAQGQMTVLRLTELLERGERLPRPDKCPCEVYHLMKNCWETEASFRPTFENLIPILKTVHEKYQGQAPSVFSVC
Chain of Tyrosine-protein kinase ABL1 (Homo sapiens), P00519 [F317I] (P00519 whole entry F317I): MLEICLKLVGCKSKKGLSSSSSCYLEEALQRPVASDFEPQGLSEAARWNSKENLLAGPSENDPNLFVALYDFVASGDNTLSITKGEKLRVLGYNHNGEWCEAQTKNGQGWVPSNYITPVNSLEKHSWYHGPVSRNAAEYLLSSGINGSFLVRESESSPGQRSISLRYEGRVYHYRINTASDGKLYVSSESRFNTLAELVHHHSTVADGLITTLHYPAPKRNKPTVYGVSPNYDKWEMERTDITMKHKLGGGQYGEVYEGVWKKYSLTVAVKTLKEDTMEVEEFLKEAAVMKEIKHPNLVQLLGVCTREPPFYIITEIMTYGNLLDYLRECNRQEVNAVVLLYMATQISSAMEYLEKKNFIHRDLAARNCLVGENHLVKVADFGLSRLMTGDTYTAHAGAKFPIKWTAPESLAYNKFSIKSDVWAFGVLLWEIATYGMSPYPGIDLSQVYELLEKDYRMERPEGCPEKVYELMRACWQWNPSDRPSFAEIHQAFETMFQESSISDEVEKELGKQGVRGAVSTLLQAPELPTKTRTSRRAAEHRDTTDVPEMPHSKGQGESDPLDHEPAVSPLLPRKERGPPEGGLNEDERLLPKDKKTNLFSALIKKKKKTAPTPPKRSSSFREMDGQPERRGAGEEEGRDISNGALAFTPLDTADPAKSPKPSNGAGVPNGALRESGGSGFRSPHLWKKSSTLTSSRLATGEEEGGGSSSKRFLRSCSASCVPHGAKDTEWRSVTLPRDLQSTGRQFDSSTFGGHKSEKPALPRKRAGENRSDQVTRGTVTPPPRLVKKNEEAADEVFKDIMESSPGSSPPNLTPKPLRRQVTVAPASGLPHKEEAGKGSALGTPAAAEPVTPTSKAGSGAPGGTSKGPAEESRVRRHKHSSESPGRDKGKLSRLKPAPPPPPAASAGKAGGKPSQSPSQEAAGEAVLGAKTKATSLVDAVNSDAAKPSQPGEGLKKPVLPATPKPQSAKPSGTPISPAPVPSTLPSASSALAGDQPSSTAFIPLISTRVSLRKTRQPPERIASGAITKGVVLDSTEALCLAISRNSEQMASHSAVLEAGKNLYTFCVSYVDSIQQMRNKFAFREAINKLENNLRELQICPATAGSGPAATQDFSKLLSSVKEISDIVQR

SMILES | inhibition [1] [%] | inhibition [2] [%] | inhibition [3] [%] | inhibition [4] [%] | inhibition [5] [%] | inhibition [6] [%] | inhibition [7] [%] | inhibition [8] [%] | inhibition [9] [%]
CN1CCN(c2ccc(-c3cnc4c(c3)N(Cc3cc(F)ccc3F)CCN4)cn2)CC1 | < 50 | < 50 | < 50 | < 50 | < 50 | 84.6 | < 50 | < 50 | < 50
CN1CCN(c2ccc(-c3cnc4c(c3)N(Cc3c(F)ccc(F)c3Cl)CCN4)cn2)CC1 | 74 | < 50 | < 50 | < 50 | < 50 | 83 | < 50 | < 50 | < 50
CC(=O)N1CCN(c2cc(-c3cnc4c(c3)N(Cc3cc(Cl)ccc3C(F)(F)F)CCN4)ccn2)CC1 | < 50 | < 50 | < 50 | < 50 | < 50 | 92 | < 50 | < 50 | < 50
FC(F)(F)c1ccc(Cl)cc1CN1CCNc2ncc(-c3ccnc(N4CCNCC4)c3)cc21 | < 50 | < 50 | < 50 | < 50 | < 50 | 100 | < 50 | < 50 | < 50
CN1CCN(c2ccc(-c3cnc4c(c3)N(Cc3cc(Cl)ccc3C(F)(F)F)CCN4)cn2)CC1 | < 50 | < 50 | < 50 | < 50 | < 50 | < 50 | < 50 | < 50 | < 50
CN1CCN(c2ccc(-c3cnc4c(c3)N(Cc3cc(Cl)ccc3Cl)CCN4)cn2)CC1 | < 50 | < 50 | < 50 | < 50 | < 50 | 93 | < 50 | < 50 | < 50

Results, then the compound that gave them:

inhibition [1] [%] | inhibition [2] [%] | inhibition [3] [%] | inhibition [4] [%] | inhibition [5] [%] | inhibition [6] [%] | inhibition [7] [%] | inhibition [8] [%] | inhibition [9] [%] | SMILES
 | < 50 |  | < 50 |  | 96.1 |  | < 50 | < 50 | O=C(c1ccc(-c2cnc3c(c2)N(Cc2cc(Cl)ccc2C(F)(F)F)CCN3)cc1)N1CCC(N2CCCC2)CC1
 | < 50 |  | < 50 |  | < 50 |  | < 50 | < 50 | O=C(c1ccc(-c2cnc3c(c2)N(Cc2cc(Cl)ccc2C(F)(F)F)CCN3)cc1)N1CCCCC1
 | < 50 |  | < 50 |  | < 50 |  | < 50 | < 50 | COC1CCN(C(=O)c2ccc(-c3cnc4c(c3)N(Cc3cc(Cl)ccc3C(F)(F)F)CCN4)cc2)CC1
< 50 | < 50 |  | < 50 |  | < 50 |  | < 50 | < 50 | O=C(O)c1ccc(-c2cnc3c(c2)N(Cc2cc(Cl)ccc2C(F)(F)F)CCN3)cc1
